Test results reported in ChEMBL document CHEMBL3608231, “Eremophilane Sesquiterpenes and Polyketones Produced by an Endophytic Guignardia Fungus from the Toxic Plant Gelsemium elegans” (J Nat Prod, 2015).
The source made the active and inactive calls.

What was measured:
Assay type in all cases: functional, cell-based
[1] = tested on: A549; test: Cytotoxicity against human A549 cells after 72 hrs by MTT assay
How it was run: (§1)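 Cells kept in RPMI 1640 with 10% FBS in 96-well plates, 24 h at 37 °C, then samples added from DMSO solution at final 10 μM. Growth assessed after 72 h by MTT (4 h at 37 °C), formazan dissolved in DMSO, absorbance at 570 nm. Camptothecin as positive control.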

[2] = tested on: HCT-116; test: Cytotoxicity against human HCT116 cells after 72 hrs by MTT assay; how it was run: as §1
[3] = tested on: BGC-823; test: Cytotoxicity against human BGC823 cells after 72 hrs by MTT assay; how it was run: as §1
[4] = tested on: HCT-8; test: Cytotoxicity against human HCT8 cells after 72 hrs by MTT assay; how it was run: as §1
[5] = tested on: A2780; test: Cytotoxicity against human A2780 cells after 72 hrs by MTT assay; how it was run: as §1
[6] = tested on: Bel-7402; test: Cytotoxicity against human Bel7402 cells after 72 hrs by MTT assay; how it was run: as §1

Measured: Activity

C=C(C)[C@@H]1C[C@@]2(C)C(=CC1=O)[C@@H](O)[C@H](O)[C@H](O)[C@@H]2C
inactive: [1] | [2] | [3] | [4] | [5] | [6]

CC(C)=C1C[C@@]2(C)C(=CC1=O)[C@@H](O)[C@H](O)[C@H](O)[C@@H]2C
inactive: [1] | [2] | [3] | [4] | [5] | [6]

C=C(C)[C@@H]1C[C@@]2(C)C(=CC(=O)C[C@@H]2C)C[C@H]1O
inactive: [1] | [2] | [3] | [4] | [5] | [6]

CC(=O)O[C@H]1[C@@H](O)CC2=CC(=O)C(O)=C[C@]2(C)[C@H]1C
inactive: [1] | [2] | [3] | [4] | [5] | [6]

C=C1CC[C@H]2C(C)(C)CCC[C@]2(C)[C@H]1C[C@@]12O[C@@H]1[C@H](O)C(CO)=CC2=O
inactive: [1] | [2] | [3] | [4] | [5] | [6]

C[C@H]1CCC(=O)O[C@@H]2C(=O)c3c(O)cccc3O[C@H]21
inactive: [1] | [2] | [3] | [4] | [5] | [6]

C=C(C)[C@@H]1CC[C@@]2(C)OC3=C(C[C@@H]12)C(=O)[C@@H]1C[C@@]3(O)CO1
inactive: [1] | [2] | [3] | [4] | [5] | [6]

C=C(C)[C@H]1C[C@@]2(C)C(=CC1=O)[C@H](O)[C@H](O)C[C@@H]2C
inactive: [1] | [2] | [3] | [4] | [5] | [6]

C=C(C(C)=O)C(=C\c1cccc(C)c1N)/C(=C/O)CC
inactive: [1] | [2] | [3] | [4] | [5] | [6]
